Our source for the Activity and Stability values is ChEMBL document CHEMBL1142241, “Atropisomeric 3-(beta-hydroxyethyl)-4-arylquinolin-2-ones as Maxi-K potassium channel openers” (J Med Chem, 2007).

Data set [1] concerns the target Calcium-activated potassium channel subunit alpha-1 (Homo sapiens) (UniProt Q12791). Kind of data set: Activity at human maxi-K hSlo channel expressed in Xenopus oocytes assessed as increase in maxi k current at 20 uM relative to iberiotoxin. To be noted: Oocyte. The data set is classed as cell-based. In outline: (§1)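 Xenopus oocytes injected with 50 ng hSlo cRNA, recorded 2–5 days post-injection. Outward K+ currents evoked from a holding potential of -60 mV over -40 to +140 mV in 20 mV depolarizing steps. Compound applied for 5 min in at least 4–5 oocytes, then 100 nM iberiotoxin for 10 min. Values are % IbTX-sensitive current at peak effect, drug-free control = 100%.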

The target is the same in data set [2]. Kind of data set: Activity at human maxi-K hSlo channel expressed in Xenopus oocytes assessed as increase in maxi k current at 10 uM relative to iberiotoxin. It is filed as cell-based. To be noted: Oocyte. Put shortly:
as §1

The test system of a further data set is Serum. Kind of data set: Stability in human serum at 1 mM in 37 degC upto 30 hrs. It is filed as ADME, cell-free. As to conditions: 1000 µM. In outline:
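Pooled human serum prewarmed 5 min at 37 °C; test agent added from 0.1 M DMSO stock to final 1 mM in serum with 1% DMSO, held at 37 °C. Racemization followed by supercritical fluid chromatography on a chiral column over 30 h.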

Data set [3] addresses Calcium-activated potassium channel subunit alpha-1 (Homo sapiens) (UniProt Q12791). Kind of data set: Activity at human maxi-K hSlo channel expressed in Xenopus oocytes assessed as increase in maxi k current at 5 uM relative to iberiotoxin. As to conditions: Oocyte. The data set is classed as cell-based. In outline:
as §1

Structures are written as SMILES. Where “and” joins values, the source holds several entries; their conditions need not be identical. Identical values can stand only once.

Calcium-activated potassium channel subunit alpha-1 (Homo sapiens), sequence (Q12791 whole entry): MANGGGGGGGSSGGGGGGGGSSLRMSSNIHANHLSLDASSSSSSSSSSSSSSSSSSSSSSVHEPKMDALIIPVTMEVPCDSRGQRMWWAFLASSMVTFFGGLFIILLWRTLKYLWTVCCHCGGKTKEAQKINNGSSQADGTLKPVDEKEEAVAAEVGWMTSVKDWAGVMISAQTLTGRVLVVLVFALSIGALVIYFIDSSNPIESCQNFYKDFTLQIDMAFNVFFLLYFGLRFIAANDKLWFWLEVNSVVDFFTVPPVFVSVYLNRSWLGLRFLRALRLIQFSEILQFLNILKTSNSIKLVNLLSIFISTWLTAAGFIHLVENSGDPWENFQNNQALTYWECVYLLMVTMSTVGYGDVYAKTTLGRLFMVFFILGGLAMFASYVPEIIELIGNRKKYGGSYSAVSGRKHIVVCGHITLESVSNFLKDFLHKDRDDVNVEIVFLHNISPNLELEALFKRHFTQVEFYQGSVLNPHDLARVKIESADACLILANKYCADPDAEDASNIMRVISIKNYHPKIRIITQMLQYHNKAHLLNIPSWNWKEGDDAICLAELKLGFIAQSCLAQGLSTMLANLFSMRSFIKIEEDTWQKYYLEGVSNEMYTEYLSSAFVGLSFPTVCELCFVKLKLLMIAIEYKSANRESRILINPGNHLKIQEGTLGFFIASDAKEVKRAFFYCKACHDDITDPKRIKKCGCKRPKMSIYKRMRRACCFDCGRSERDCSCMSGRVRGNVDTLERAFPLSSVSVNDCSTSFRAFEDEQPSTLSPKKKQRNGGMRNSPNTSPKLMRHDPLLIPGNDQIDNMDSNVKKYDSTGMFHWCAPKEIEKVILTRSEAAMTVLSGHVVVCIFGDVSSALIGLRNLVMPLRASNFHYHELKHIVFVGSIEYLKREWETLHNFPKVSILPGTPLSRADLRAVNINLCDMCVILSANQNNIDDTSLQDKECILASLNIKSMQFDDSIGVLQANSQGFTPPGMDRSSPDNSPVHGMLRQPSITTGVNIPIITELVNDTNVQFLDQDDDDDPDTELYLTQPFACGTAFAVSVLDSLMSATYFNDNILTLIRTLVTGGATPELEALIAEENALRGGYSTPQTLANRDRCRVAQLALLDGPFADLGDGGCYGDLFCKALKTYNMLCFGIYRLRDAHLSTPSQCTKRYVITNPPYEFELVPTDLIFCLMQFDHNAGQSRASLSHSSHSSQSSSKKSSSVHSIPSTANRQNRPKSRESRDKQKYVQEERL

In the case of `O=c1[nH]c2ccc(C(F)(F)F)cc2c(-c2cc(Cl)ccc2O)c1CCO` [BMS-223131], the Activity in data set [1] was 253%; in data set [2], 214% and 292% and 259%. The Stability entry in the data set on Serum was “Stable”.

For the molecule `CCCc1cc(Cl)cc(-c2c(CCO)c(=O)n(C)c3ccc(C(F)(F)F)cc23)c1O`, in data set [2], the Activity was found to be 127%.

As for `C=C(C)Cc1cc(Cl)cc(-c2c(CCO)c(=O)n(C)c3ccc(C(F)(F)F)cc23)c1O`, in data set [2], the Activity was 114%.

`Cn1c(=O)c(CCO)c(-c2cc(Cl)ccc2O)c2cc(C(F)(F)F)ccc21`: the Activity in data set [1] was 296%; in data set [2], 361% and 184% and 257%.

For the molecule `Cn1c(=O)c(CCO)c(-c2cc(Cl)cc(CCCO)c2O)c2cc(C(F)(F)F)ccc21`, the Activity in data set [1] was determined as 164%.

Turning to `CC(C)Cc1cc(Cl)cc(-c2c(CCO)c(=O)n(C)c3ccc(C(F)(F)F)cc23)c1O`, the Activity in data set [3] came out at 96.5%.

Turning to `Cn1c(=O)c(CCO)c(-c2cc(Cl)cc(CC(O)CO)c2O)c2cc(C(F)(F)F)ccc21` (stereo not given), the Activity in data set [1] came out at 112%.
